According to the M2OR odorant receptor database:

Columns and labels:
Conditions in all cases: stereoisomer not certain
[1] = target: T1, OR13C2 (Homo sapiens) (UniProt Q8NGS9)
T1 sequence (whole entry): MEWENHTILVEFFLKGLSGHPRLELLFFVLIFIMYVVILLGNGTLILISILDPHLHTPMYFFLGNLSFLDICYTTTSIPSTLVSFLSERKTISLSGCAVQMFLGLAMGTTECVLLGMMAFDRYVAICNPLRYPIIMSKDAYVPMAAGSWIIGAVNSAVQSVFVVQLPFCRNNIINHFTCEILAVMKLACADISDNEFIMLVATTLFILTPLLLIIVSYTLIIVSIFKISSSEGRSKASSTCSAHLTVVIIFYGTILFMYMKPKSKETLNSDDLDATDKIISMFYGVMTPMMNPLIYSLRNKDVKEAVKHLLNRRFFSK
How it was run: (§1)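 Each receptor–molecule pair is labelled responsive or non-responsive (inactive) according to whether the original authors judged the measured signal statistically different from baseline. The data were taken from the main text and supplementary material of published papers and checked for typos and inconsistencies. Assay methods differed by source, with transient luciferase assays in mammalian cell lines being common.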

[2] = target: T2, OR13C3 (Homo sapiens) (UniProt Q8NGS6)
T2 sequence (whole entry): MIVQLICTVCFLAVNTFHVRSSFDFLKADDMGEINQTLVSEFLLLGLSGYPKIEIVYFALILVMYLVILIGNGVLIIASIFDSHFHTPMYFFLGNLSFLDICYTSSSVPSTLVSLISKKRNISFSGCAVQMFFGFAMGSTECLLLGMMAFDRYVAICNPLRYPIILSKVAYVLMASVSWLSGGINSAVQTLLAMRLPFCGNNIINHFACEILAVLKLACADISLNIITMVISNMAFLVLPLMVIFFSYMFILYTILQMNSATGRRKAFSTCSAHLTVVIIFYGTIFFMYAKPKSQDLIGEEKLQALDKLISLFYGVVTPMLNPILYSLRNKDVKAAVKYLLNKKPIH
How it was run: as §1

[3] = target: T3, OR13C4 (Homo sapiens) (UniProt Q8NGS5)
T3 sequence (whole entry): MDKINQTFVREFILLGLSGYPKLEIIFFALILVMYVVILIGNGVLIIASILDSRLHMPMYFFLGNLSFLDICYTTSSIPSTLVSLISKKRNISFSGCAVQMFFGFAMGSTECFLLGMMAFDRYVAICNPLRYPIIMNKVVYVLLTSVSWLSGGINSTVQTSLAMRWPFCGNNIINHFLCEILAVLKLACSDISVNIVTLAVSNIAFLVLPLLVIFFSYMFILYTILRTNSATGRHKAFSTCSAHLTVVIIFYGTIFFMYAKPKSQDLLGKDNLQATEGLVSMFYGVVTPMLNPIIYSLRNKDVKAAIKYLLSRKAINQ
How it was run: as §1

[4] = target: T4, OR13C5 (Homo sapiens) (UniProt Q8NGS8)
T4 sequence (whole entry): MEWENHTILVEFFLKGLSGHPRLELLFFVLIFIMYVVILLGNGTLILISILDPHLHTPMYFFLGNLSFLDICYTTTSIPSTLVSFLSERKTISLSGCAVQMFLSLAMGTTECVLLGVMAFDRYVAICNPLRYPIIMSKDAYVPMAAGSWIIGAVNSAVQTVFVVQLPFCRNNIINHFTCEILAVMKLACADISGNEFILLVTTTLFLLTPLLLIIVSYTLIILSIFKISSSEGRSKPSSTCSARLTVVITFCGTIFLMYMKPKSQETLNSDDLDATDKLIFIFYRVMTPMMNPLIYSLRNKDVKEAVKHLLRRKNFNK
How it was run: as §1

[5] = target: T5, OR13C8 (Homo sapiens) (UniProt Q8NGS7)
T5 sequence (whole entry): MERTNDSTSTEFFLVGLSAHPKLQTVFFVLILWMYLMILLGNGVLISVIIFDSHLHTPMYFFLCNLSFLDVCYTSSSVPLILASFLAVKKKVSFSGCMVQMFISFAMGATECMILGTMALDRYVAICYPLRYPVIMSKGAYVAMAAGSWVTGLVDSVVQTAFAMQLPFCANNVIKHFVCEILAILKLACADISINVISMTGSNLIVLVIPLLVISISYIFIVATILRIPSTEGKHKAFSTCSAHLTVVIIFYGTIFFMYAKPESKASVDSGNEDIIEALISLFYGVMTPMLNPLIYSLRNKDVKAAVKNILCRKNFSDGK
How it was run: as §1

[6] = target: T6, OR13C9 (Homo sapiens) (UniProt Q8NGT0)
T6 sequence (whole entry): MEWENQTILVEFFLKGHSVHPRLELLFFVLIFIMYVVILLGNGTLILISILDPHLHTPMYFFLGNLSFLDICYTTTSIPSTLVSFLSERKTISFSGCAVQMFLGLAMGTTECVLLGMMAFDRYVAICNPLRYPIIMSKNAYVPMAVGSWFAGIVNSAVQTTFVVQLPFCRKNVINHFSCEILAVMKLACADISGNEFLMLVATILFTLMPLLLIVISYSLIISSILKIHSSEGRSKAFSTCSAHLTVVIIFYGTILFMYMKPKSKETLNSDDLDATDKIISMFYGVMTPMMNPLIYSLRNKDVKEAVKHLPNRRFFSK
How it was run: as §1

[7] = target: T7, OR13D1 (Homo sapiens) (UniProt Q8NGV5)
T7 sequence (whole entry): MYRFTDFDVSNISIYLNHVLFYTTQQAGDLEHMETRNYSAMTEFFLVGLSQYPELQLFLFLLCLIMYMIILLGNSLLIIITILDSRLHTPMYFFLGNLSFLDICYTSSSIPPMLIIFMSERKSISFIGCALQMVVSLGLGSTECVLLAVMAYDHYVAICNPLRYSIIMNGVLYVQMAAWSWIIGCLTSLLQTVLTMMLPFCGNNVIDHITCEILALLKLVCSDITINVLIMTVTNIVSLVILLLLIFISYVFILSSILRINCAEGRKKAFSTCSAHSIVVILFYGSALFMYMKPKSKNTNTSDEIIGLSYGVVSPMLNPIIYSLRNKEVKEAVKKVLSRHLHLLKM
How it was run: as §1

[8] = target: T8, OR13F1 (Homo sapiens) (UniProt Q8NGS4)
T8 sequence (whole entry): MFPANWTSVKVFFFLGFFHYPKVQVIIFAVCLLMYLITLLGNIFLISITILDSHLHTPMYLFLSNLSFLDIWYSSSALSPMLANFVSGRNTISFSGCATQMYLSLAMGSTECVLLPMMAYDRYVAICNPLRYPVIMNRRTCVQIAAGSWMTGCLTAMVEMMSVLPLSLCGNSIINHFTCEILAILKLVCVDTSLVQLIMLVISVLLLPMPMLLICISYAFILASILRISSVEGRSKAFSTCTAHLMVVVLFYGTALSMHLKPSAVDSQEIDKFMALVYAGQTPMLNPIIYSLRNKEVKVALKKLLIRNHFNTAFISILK
How it was run: as §1

[9] = target: T9, OR13G1 (Homo sapiens) (UniProt Q8NGZ3)
T9 sequence (whole entry): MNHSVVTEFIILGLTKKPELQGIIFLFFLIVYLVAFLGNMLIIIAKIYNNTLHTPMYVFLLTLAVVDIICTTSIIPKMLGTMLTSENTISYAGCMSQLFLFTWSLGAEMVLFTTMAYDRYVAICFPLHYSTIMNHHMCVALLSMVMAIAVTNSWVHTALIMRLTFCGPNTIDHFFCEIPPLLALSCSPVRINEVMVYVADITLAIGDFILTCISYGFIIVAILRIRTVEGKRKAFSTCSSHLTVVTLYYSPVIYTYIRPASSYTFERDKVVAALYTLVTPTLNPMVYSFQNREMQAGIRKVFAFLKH
How it was run: as §1

[10] = target: T10, OR13H1 (Homo sapiens) (UniProt Q8NG92)
T10 sequence (whole entry): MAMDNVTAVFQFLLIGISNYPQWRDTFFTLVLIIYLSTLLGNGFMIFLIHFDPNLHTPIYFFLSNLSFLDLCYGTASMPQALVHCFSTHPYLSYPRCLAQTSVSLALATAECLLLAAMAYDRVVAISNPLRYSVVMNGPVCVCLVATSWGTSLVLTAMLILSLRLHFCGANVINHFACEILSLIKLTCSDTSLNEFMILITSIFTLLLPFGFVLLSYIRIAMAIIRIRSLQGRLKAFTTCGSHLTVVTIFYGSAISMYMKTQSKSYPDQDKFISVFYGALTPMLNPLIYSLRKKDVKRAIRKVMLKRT
How it was run: as §1

[11] = target: T11, OR13J1 (Homo sapiens) (UniProt Q8NGT2)
T11 sequence (whole entry): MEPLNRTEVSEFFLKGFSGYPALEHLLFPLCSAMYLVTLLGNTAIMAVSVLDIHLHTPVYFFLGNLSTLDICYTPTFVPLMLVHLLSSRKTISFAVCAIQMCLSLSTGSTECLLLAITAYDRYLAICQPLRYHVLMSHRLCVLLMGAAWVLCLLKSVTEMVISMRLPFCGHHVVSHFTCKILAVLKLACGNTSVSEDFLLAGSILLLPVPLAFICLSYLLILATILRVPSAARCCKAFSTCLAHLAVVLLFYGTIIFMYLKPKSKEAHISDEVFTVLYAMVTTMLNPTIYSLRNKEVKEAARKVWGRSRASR
How it was run: as §1

[12] = target: T12, OR14A16 (Homo sapiens) (UniProt Q8NHC5)
T12 sequence (whole entry): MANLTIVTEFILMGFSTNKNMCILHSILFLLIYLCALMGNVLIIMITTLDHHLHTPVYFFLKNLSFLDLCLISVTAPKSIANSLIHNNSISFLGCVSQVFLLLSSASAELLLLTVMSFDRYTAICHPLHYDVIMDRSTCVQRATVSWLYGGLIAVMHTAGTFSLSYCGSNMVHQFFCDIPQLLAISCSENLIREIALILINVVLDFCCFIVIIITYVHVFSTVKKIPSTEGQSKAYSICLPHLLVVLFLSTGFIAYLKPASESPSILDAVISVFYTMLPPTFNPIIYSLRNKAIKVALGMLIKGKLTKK
How it was run: as §1

[13] = target: T13, OR14A2 (Homo sapiens) (UniProt Q96R54)
T13 sequence (whole entry): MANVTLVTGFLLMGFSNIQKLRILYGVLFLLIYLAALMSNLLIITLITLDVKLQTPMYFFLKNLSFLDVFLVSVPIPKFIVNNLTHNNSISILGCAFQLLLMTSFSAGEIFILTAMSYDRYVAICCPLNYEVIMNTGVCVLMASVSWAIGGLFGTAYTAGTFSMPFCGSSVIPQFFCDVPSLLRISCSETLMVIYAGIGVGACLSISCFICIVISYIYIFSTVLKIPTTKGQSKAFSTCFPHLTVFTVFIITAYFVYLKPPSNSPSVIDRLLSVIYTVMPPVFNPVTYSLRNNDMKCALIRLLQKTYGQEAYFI
How it was run: as §1

[14] = target: T14, OR14C36 (Homo sapiens) (UniProt Q8NHC7)
T14 sequence (whole entry): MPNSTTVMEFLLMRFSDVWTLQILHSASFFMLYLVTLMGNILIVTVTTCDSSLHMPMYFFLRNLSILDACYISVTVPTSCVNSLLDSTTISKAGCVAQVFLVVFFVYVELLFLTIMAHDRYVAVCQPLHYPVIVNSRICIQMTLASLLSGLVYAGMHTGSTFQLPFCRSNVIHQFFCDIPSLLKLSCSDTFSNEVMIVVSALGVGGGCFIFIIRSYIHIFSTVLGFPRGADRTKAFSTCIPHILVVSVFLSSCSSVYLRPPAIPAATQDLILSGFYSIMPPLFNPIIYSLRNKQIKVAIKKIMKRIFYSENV
How it was run: as §1

[15] = target: T15, OR14I1 (Homo sapiens) (UniProt A6ND48)
T15 sequence (whole entry): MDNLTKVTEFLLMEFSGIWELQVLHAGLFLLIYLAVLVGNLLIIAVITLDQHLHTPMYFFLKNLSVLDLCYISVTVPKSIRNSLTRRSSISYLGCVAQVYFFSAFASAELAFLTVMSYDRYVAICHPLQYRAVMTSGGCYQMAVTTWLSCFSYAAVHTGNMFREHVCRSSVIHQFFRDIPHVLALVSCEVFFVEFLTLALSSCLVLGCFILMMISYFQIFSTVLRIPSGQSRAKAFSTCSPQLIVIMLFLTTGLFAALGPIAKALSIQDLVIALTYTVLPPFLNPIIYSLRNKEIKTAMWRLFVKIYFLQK
How it was run: as §1

[16] = target: T16, OR14J1 (Homo sapiens) (UniProt Q9UGF5)
T16 sequence (whole entry): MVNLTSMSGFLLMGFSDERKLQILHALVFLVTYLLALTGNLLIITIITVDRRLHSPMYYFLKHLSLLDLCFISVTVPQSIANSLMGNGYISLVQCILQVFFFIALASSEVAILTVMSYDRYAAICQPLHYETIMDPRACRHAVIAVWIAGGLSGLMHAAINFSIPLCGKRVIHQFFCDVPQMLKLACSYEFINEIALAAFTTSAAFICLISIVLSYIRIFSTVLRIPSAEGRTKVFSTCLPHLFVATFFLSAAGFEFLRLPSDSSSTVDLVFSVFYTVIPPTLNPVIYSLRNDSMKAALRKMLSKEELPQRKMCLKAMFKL
How it was run: as §1

[17] = target: T17, OR14K1 (Homo sapiens) (UniProt Q8NGZ2)
T17 sequence (whole entry): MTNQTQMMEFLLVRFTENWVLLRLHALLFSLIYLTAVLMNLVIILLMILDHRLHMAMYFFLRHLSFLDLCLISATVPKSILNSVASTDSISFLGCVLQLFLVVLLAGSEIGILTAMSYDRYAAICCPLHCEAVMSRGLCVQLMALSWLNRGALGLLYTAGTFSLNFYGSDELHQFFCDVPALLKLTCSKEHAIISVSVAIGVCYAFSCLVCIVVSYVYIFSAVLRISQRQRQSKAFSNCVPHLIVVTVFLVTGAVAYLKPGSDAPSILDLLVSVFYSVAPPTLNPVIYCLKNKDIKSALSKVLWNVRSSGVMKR
How it was run: as §1

[18] = target: T18, OR1A1 (Homo sapiens) (UniProt Q9P1Q5)
T18 sequence (whole entry): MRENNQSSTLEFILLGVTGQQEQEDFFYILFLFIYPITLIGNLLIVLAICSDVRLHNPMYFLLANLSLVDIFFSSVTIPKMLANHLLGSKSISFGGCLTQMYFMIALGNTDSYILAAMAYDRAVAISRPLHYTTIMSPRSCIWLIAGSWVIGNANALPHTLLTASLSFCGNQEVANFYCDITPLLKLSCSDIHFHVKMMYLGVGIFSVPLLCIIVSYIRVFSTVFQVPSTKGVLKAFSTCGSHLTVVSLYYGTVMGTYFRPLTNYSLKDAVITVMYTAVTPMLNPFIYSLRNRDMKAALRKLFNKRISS
How it was run: as §1

Measured: odorant receptor agonist call;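 further: active if original authors judged signal statistically different from baseline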

CCCCC(S)C(C)CO (stereo not drawn)
inactive: [1] | [2] | [3] | [4] | [5] | [6] | [7] | [8] | [9] | [10] | [11] | [12] | [13] | [14] | [15] | [16] | [17] | [18]
